Marks after values point to notes of the source that are not given here.
What was measured:
[1] = test system: patients with advanced/metastatic solid tumors; assay: Phase I safety: adverse events; assay type: in vivo, human
Plasma pharmacokinetics = assay type: in vivo, human; conditions: for AUC(0-t) / Cmax / Vd/F / half-life: human, plasma, oral; for Vd/F: Vz/F
Procedure, shortened: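 The test compound is given orally once daily for 7 days in 2-week cycles (S1). Plasma is sampled in cycle 1 on days 1, 2, 4, 7, 8 and 9, and in cycle 2 on days 1, 4 and 7. Cycle 1 day 1 is sampled from 30 min to 24 h after dosing and day 7 from 30 min to 96 h. Parent and metabolite are measured by validated LC-MS-MS, with calibration ranges of 0.00109–1.09 and 0.00105–1.05 μM respectively.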

[2] = test system: CDK related biomarkers Cyclin A2, Cyclin B1 and Ki67; assay: Pharmacodynamics: qRT-PCR on skin biopsies; assay type: in vivo, human; conditions: pre- vs post-treatment
CDK2/Cyclin A complex = conditions: read-out: IC50, CDK2/Cyclin A complex; cited from earlier work
CDK4 = conditions: cited from earlier work
CDK7 = conditions: cited from earlier work
animals = conditions: high single or repeated doses; cited from earlier work

For CNC(=O)c1nn(C)c2c1C(C)(C)Cc1cnc(Nc3ccc(N4CCN(C)CC4)cc3)nc1-2 [PHA-848125AC, N,1,4,4-tetramethyl-8-{[4-(4-methylpiperazin-1-yl)phenyl]amino}-4,5-dihydro-1H-pyrazolo [4,3-h]quinazoline-3-carboxamide], the “Vomiting, drug-related, CTC Grade 1–4: patients” value ([1]; S2 200 mg/day N=4, all cycles) was 1, the “dose-limiting toxicities (DLTs)” value ([1]; S2 (4 days on/3 days off × 3wks q4wks), all doses) was “tremors (Grade 2–3), elevated lipase (Grade 3), increased creatinine (Grade 2), and nausea and vomiting (Grade 3)” and the “patients discontinued due to adverse events” value ([1]; S2 N=15) was 13.3 ^a %. The “blood chemistry and hematology abnormalities” value ([1]; any schedule, except lymphocytopenia) was “No significant blood chemistry and hematology abnormalities”, the “doses at which tremors and ataxia were dose-limiting” value ([1]; both schedules) was greater than 150 mg/day and the lymphocytopenia occurrence ([1]; both schedules) was “half of cases”. For the same molecule, the on study deaths ([1]; both schedules) was “No on study deaths”, the “effects on coagulation, blood pressure, ECGs” value ([1]; in vivo) was “did not cause significant effects” and the “recommended phase II dose (RP2D)” value ([1]; oral, both schedules (S1 and S2)) was 150 mg/day. The CL/F (Plasma pharmacokinetics; S1 50 mg/day, mean±SD, n=2) was 19.7 ± 4.35 L/h, the CL/F (Plasma pharmacokinetics; S1 100 mg/day, mean±SD, n=6) was 13.7 ± 6.49 L/h and the CL/F (Plasma pharmacokinetics; S1 200 mg/day, mean±SD, n=6) was 15.2 ± 2.44 L/h. It also gave a CL/F (Plasma pharmacokinetics; S1 300 mg/day, n=1) of 7.78 L/h, a CL/F (Plasma pharmacokinetics; S2 150 mg/day, mean±SD, n=4) of 16.4 ± 6.16 L/h and a CL/F (Plasma pharmacokinetics; S2 200 mg/day, mean±SD, n=3) of 12.7 ± 1.60 L/h. For the same molecule, the “accumulation factor after repeated administrations” value (Plasma pharmacokinetics; both schedules) was 3, the AUC(0-t) (Plasma pharmacokinetics; 50 mg/day, AUC0-24, S1 50 mg/day, Day 1, mean±SD, n=3) was 2.5 ± 0.6 µM·h and the AUC(0-t) (Plasma pharmacokinetics; 50 mg/day, AUC0-24, S1 50 mg/day, Day 7, mean±SD, n=3) was 6.8 ± 2.2 µM·h. The AUC(0-t) (Plasma pharmacokinetics; 50 mg/day, AUCt, S1 50 mg/day, Day 7, mean±SD, n=3) was 11.7 ± 5.4 µM·h, the Cmax (Plasma pharmacokinetics; 50 mg/day, S1 50 mg/day, Day 1, mean±SD, n=3) was 200 ± 100 nM and the Cmax (Plasma pharmacokinetics; 50 mg/day, S1 50 mg/day, Day 7, mean±SD, n=3) was 400 ± 200 nM. The Vd/F (Plasma pharmacokinetics; 50 mg/day, S1 50 mg/day, mean±SD, n=2) was 707 ± 39.8 L, the half-life (Plasma pharmacokinetics; 50 mg/day, t1/2,z, S1 50 mg/day, mean±SD, n=2) was 25.3 ± 4.18 h and the AUC(0-t) (Plasma pharmacokinetics; 100 mg/day, AUC0-24, S1 100 mg/day, Day 1, mean±SD, n=6) was 6 ± 2.2 µM·h. It also gave an AUC(0-t) (Plasma pharmacokinetics; 100 mg/day, AUC0-24, S1 100 mg/day, Day 7, mean±SD, n=6) of 20 ± 11 µM·h, an AUC(0-t) (Plasma pharmacokinetics; 100 mg/day, AUCt, S1 100 mg/day, Day 7, mean±SD, n=6) of 43.4 ± 26.8 µM·h and a Cmax (Plasma pharmacokinetics; 100 mg/day, S1 100 mg/day, Day 1, mean±SD, n=6) of 400 ± 100 nM. It also gave a Cmax (Plasma pharmacokinetics; 100 mg/day, S1 100 mg/day, Day 7, mean±SD, n=6) of 1200 ± 500 nM, a Vd/F (Plasma pharmacokinetics; 100 mg/day, S1 100 mg/day, mean±SD, n=6) of 840 ± 550 L and a half-life (Plasma pharmacokinetics; 100 mg/day, t1/2,z, S1 100 mg/day, mean±SD, n=6) of 42.9 ± 15.9 h. It also gave an AUC(0-t) (Plasma pharmacokinetics; 150 mg/day, AUC0-24, S1 150 mg/day, Day 1, mean±SD, n=6) of 8.8 ± 2.6 µM·h, an AUC(0-t) (Plasma pharmacokinetics; 150 mg/day, AUC0-24, S1 150 mg/day, Day 7, mean±SD, n=6) of 25 ± 8.6 µM·h and an AUC(0-t) (Plasma pharmacokinetics; 150 mg/day, AUC0-24, S2 150 mg/day, Day 1, mean±SD, n=4) of 7.2 ± 2.8 µM·h. For the same molecule, the AUC(0-t) (Plasma pharmacokinetics; 150 mg/day, AUC0-24, S2 150 mg/day, Day 18, mean±SD, n=4) was 23 ± 9.5 µM·h, the AUC(0-t) (Plasma pharmacokinetics; 150 mg/day, AUCt, S1 150 mg/day, Day 7, mean±SD, n=6) was 46.5 ± 19.4 µM·h and the AUC(0-t) (Plasma pharmacokinetics; 150 mg/day, AUCt, S2 150 mg/day, Day 18, mean±SD, n=4) was 54.6 ± 25.1 µM·h. For the same molecule, the Cmax (Plasma pharmacokinetics; 150 mg/day, S1 150 mg/day, Day 1, mean±SD, n=6) was 700 ± 200 nM, the Cmax (Plasma pharmacokinetics; 150 mg/day, S1 150 mg/day, Day 7, mean±SD, n=6) was 1500 ± 500 nM and the Cmax (Plasma pharmacokinetics; 150 mg/day, S2 150 mg/day, Day 1, mean±SD, n=4) was 400 ± 100 nM. For the same molecule, the Cmax (Plasma pharmacokinetics; 150 mg/day, S2 150 mg/day, Day 18, mean±SD, n=4) was 1200 ± 300 nM, the Vd/F (Plasma pharmacokinetics; 150 mg/day, S2 150 mg/day, mean±SD, n=4) was 1010 ± 456 L and the half-life (Plasma pharmacokinetics; 150 mg/day, t1/2,z, S1 150 mg/day, mean±SD, n=6) was 33.1 ± 9.53 h. It also gave a half-life (Plasma pharmacokinetics; 150 mg/day, t1/2,z, S2 150 mg/day, mean±SD, n=4) of 43.1 ± 10.7 h, an AUC(0-t) (Plasma pharmacokinetics; 180 mg/day, AUC0-24, S2 180 mg/day, Day 1, mean±SD, n=4) of 7 ± 2.1 µM·h and an AUC(0-t) (Plasma pharmacokinetics; 180 mg/day, AUC0-24, S2 180 mg/day, Day 18, mean±SD, n=4) of 17 ± 8.8 µM·h. For the same molecule, the AUC(0-t) (Plasma pharmacokinetics; 180 mg/day, AUCt, S2 180 mg/day, Day 18, mean±SD, n=4) was 35.1 ± 26.3 µM·h, the Cmax (Plasma pharmacokinetics; 180 mg/day, S2 180 mg/day, Day 1, mean±SD, n=4) was 500 ± 200 nM and the Cmax (Plasma pharmacokinetics; 180 mg/day, S2 180 mg/day, Day 18, mean±SD, n=4) was 1100 ± 500 nM. It also gave a half-life (Plasma pharmacokinetics; 180 mg/day, t1/2,z, S2 180 mg/day, mean±SD, n=4) of 23.5 ± 8.42 h, an AUC(0-t) (Plasma pharmacokinetics; 200 mg/day, AUC0-24, S1 200 mg/day, Day 1, mean±SD, n=6) of 9.6 ± 3.6 µM·h and an AUC(0-t) (Plasma pharmacokinetics; 200 mg/day, AUC0-24, S1 200 mg/day, Day 7, mean±SD, n=6) of 29 ± 4.5 µM·h. For the same molecule, the AUC(0-t) (Plasma pharmacokinetics; 200 mg/day, AUC0-24, S2 200 mg/day, Day 1, mean±SD, n=3) was 12 ± 6.3 µM·h, the AUC(0-t) (Plasma pharmacokinetics; 200 mg/day, AUC0-24, S2 200 mg/day, Day 18, mean±SD, n=3) was 35 ± 4.6 µM·h and the AUC(0-t) (Plasma pharmacokinetics; 200 mg/day, AUCt, S1 200 mg/day, Day 7, mean±SD, n=6) was 63.5 ± 9.04 µM·h. For the same molecule, the AUC(0-t) (Plasma pharmacokinetics; 200 mg/day, AUCt, S2 200 mg/day, Day 18, mean±SD, n=3) was 63.6 ± 17.5 µM·h, the Cmax (Plasma pharmacokinetics; 200 mg/day, S1 200 mg/day, Day 1, mean±SD, n=6) was 700 ± 300 nM and the Cmax (Plasma pharmacokinetics; 200 mg/day, S1 200 mg/day, Day 7, mean±SD, n=6) was 1700 ± 200 nM. The Cmax (Plasma pharmacokinetics; 200 mg/day, S2 200 mg/day, Day 1, mean±SD, n=3) was 1000 ± 400 nM, the Cmax (Plasma pharmacokinetics; 200 mg/day, S2 200 mg/day, Day 18, mean±SD, n=3) was 2500 ± 500 nM and the Vd/F (Plasma pharmacokinetics; 200 mg/day, S1 200 mg/day, mean±SD, n=6) was 721 ± 207 L. It also gave a Vd/F (Plasma pharmacokinetics; 200 mg/day, S2 200 mg/day, mean±SD, n=3) of 473 ± 68.4 L, a half-life (Plasma pharmacokinetics; 200 mg/day, t1/2,z, S1 200 mg/day, mean±SD, n=6) of 32.4 ± 4.79 h and a half-life (Plasma pharmacokinetics; 200 mg/day, t1/2,z, S2 200 mg/day, mean±SD, n=3) of 25.8 ± 1.46 h. For the same molecule, the AUC(0-t) (Plasma pharmacokinetics; 300 mg/day, AUC0-24, S1 300 mg/day, Day 1, n=1) was 23 µM·h, the AUC(0-t) (Plasma pharmacokinetics; 300 mg/day, AUC0-24, S1 300 mg/day, Day 7, n=1) was 84 µM·h and the AUC(0-t) (Plasma pharmacokinetics; 300 mg/day, AUCt, S1 300 mg/day, Day 7, n=1) was 168 µM·h. It also gave a Cmax (Plasma pharmacokinetics; 300 mg/day, S1 300 mg/day, Day 1, n=1) of 1200 nM, a Cmax (Plasma pharmacokinetics; 300 mg/day, S1 300 mg/day, Day 7, n=1) of 5100 nM and a Vd/F (Plasma pharmacokinetics; 300 mg/day, S1 300 mg/day, n=1) of 348 L. The half-life (Plasma pharmacokinetics; 300 mg/day, t1/2,z, S1 300 mg/day, n=1) was 31 h, the half-life (Plasma pharmacokinetics; half-life, terminal, overall) was roughly 33 h and the oral absorption (Plasma pharmacokinetics; in vivo, po) was “good oral absorption”. For the same molecule, the “modulation of CDK related biomarkers Cyclin A2, Cyclin B1 and Ki67” value [2] was “down modulation”, the IC50 (CDK2/Cyclin A complex) was 45 nM and the “inhibitory activity towards CDK4” value (CDK4) was “inhibitory activity”. The “inhibitory activity towards CDK7” value (CDK7) was “inhibitory activity” and the “neurological effects in animals” value (animals) was “tremors and increased reactivity to external stimuli”.
